# Screens from PubChem BioAssay.
# Most compounds without a hit are left out; they make up all but 3.5% or so of the library.
# rRNA inh HTS: reduced GFP signal of wild-type E. coli, primary screen, bacterial rRNA inhibitor project, GFP/RFP fluorescence, OD600, single point; hit rate 1.6% among 350,000; E. coli WT GFP vs humanized-ribosome RFP mutants, 24 h; active compounds read low; DMSO median 0, no signal -100; GFP signal change (wild-type ribosome), % (no concentration beside the values);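 active = significant combined selectivity score with lowered wild-type GFP, culture density cut under 30%, mutant RFP and density less affected; inactive = any of these conditions unmet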
# FGF22 binding: binders of human FGF22 protein, primary screen, FGF22 synaptogenesis inhibitor project, biophysical, thermal shift, single point; Fibroblast growth factor 22 (Homo sapiens), Q9HCT0; recombinant FGF22 thermal shift, SYPRO orange fluorescence; percent of sucrose octasulfate shift, DMSO zero; activity (Tm shift, normalised), % at 9.99 µM; hit rate 1.5% among 340,000;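 active = mean Tm shift, scaled 0 neutral to 100 positive control, at about 1.3% or above, every replicate too, limit read from the data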
# Target sequence (Q9HCT0 whole entry, looked up): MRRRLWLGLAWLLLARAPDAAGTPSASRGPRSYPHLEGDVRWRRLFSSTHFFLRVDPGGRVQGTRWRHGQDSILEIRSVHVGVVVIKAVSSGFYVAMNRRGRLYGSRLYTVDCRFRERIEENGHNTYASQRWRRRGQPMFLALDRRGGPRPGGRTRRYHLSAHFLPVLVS
# Cneo AK release: Cryptococcus neoformans cell lysis inducers, primary screen, AK release luminescence, single concentration; C. neoformans lysis, adenylate kinase release luminescence, 4 h; normalised: neutral wells 0, clomiphene wells 100; lysis activity, % at 15 µM; hit rate 0.2% among 360,000; AID 651654, 2012;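 active = mean lysis activity across replicates of at least 80%, whatever share of replicates individually reach that level; inactive = mean lysis activity below 80%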
#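 Material: C. neoformans cells | Amount: Yeast cell density of 5 × 10^6 cells/mL | Medium: Fresh YPD growth medium | Dosing: Single dose | Times: Static 4 h at 37 °C with compound, 1 h detection | Detection: AK luminescence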
# PGC1a acetyl inh: inhibitors of PGC1a acetylation signal, primary screen, cell-based, U2OS, AlphaScreen, inhibitor mode | AlphaScreen anti-acetyl-lysine; with virally co-expressed GCN5 acetyltransferase | inhibition, % at 15.6 µM | hit rate 0.17% among 350,000 | AID 651687, 2012;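 active = every replicate shows inhibition of at least 40%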
# Env fusion inh: inhibitors of HIV-1 Env-driven cell-cell fusion, primary screen, HeLa-JRFL effector, CEM21 target cells, luciferase; AID 651610, 2012; hit rate 1.1% among 360,000; inhibition, % at 12.3 µM;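 active = mean replicate inhibition score of at least 50 and every replicate individually at or above 50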
# ERAP1 HTS inh: human ERAP1 aminopeptidase inhibitors, primary screen, biochemical, single point, plate reader | Endoplasmic reticulum aminopeptidase 1 (Homo sapiens), Q9NZ08 | recombinant ERAP1, Leu-AMC fluorescence, 60 min | inhibition, % at 10.7 µM | hit rate 0.15% among 340,000 | AID 652197, 2013;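 active = mean replicate inhibition of at least 30%, or all replicates individually reaching that 30% level; inactive = mean below 30% and not every replicate reaching it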
# A number is an active result; – = inactive; · = no result shown; ! = a repeat was not active; [ ] = another dose, or the depositor's remark.
SMILES,rRNA inh HTS,FGF22 binding,Cneo AK release,PGC1a acetyl inh,Env fusion inh,ERAP1 HTS inh
Cc1cccc(-c2ccc([C@@H]3[C@H]4CN(CCC(F)(F)F)CCCCN4[C@H]3CO)cc2)c1,–,–,–,–,·,–
CCc1nc2ccc(C(=O)NCCOc3ccc(OC)cc3)cn2c1N(C)Cc1ccc(N(C)C)cc1,-23,–,–,·,–,–
CCCCC(=O)N1CCCC(c2nc(-c3cccc(OC)c3)no2)C1 (stereo not given),–,43.3,–,·,–,–
COc1cc(-c2noc(C)c2C(=O)NCCCN2CCCC2=O)cc(OC)c1OC,–,–,–,–,–,–
C#CCNC(=O)C1=C[C@@H](c2ccccc2)C[C@@H](OCCCCO)O1,–,1.7!,–,–,–,–
COc1ccc2c(=O)c(C(=O)NCCc3ccc(OC)c(OC)c3)c[nH]c2c1,·,·,–,–,–,·
CO[C@@H]1CN(C)C(=O)c2ccc(NS(=O)(=O)c3cn(C)cn3)cc2OC[C@H](C)N(CC2CC2)C[C@@H]1C,–,–,–,–,·,–
COc1ccc2c3c([nH]c2c1)[C@@H](CO)N(Cc1ccccc1OC)CC31CN(C)C1,–,–,·,–,·,51
Nc1ccn([C@@H]2O[C@H](C(=O)NCc3ccc4c(c3)OCO4)[C@@H](O)[C@H]2O)c(=O)n1,–,–,–,–,77,·
O=C(Nc1cnn(Cc2ccc(Cl)cc2Cl)c1)c1cc(-c2cccs2)on1,·,·,·,–,–,·
COc1ccc(NC(=O)CNC(=O)Cn2c(C)cc3ccccc3c2=O)c(OC)c1,–,43.2,·,·,–,–
COC(=O)c1c(-c2ccc(F)cc2)csc1NC(=O)C1CCCO1 (stereo not given),–,–,·,·,–,–
CCc1csc(N2[C@H](CO)[C@H](c3ccccc3)[C@@H]2CNC)n1,–,–,–,–,·,–
C=CCC[C@H](Cc1ccc(F)cc1)C(=O)OC[C@@H](Cc1c[nH]c2ccccc12)NC(=O)[C@@H](CC=C)CC(=O)NCCO,–,–,–,–,–,–
CCN(CC(=O)Nc1ccccc1C(F)(F)F)C(=O)Cn1c(=O)cnc2ccccc21,–,–,–,·,–,32
C[C@H](CO)N1C[C@H](C)[C@H](CN(C)Cc2ccc(C(=O)O)cc2)Oc2ccc(NC(=O)CCCN(C)C)cc2C1=O,–,–,–,–,–,–
CC(C)(C)SCCNC(=O)CN(c1ccc(F)cc1)S(=O)(=O)c1ccccc1,–,–,210,–,–,–
CCOc1ccc(CCNC(=O)c2ccc(CS(=O)Cc3ccc(Cl)cc3)o2)cc1OCC (stereo not given),-32,–,–,–,–,–
Cc1nc(SCCOc2ccccc2)[nH]c(=O)c1Cc1ccccc1,–,43,·,–,–,–
COc1ccc(-c2noc(CCCC(=O)O)n2)cc1,·,·,–,·,84.4,·
c1ccc(Cc2cnc(N3CCN(Cc4cccc(-c5ccsc5)n4)CC3)nc2)cc1,-36,–,·,·,–,–
O=C(CN1C(=O)/C(=C/c2cccc(Br)c2)SC1=S)Nc1cccnc1,–,43.8,–,·,–,–
O=C(CN1CCNC(=O)C1)NCCc1ccc(Cl)cc1Cl,–,–,·,·,–,–
CCOC(=O)c1[nH]c2c(c1-c1ccccc1)C(=O)CC(c1ccccc1)C2 (stereo not given),–,–,–,–,–,–
CCOc1c2ccc(C(=O)NCCc3ccc(C)cc3)cc2nn1CC,-24,–,–,–,–,–
SMILES,rRNA inh HTS,FGF22 binding,Cneo AK release,PGC1a acetyl inh,Env fusion inh,ERAP1 HTS inh
CCCCn1c(N)c(N(CCOC)C(=O)c2cc(-c3ccc(OC)c(OC)c3)nc3ccccc23)c(=O)[nH]c1=O,–,–,–,·,–,37
CC(=O)NC(c1cccc(F)c1)c1nc(-c2ccc(C)c(C)c2)cs1 (stereo not given),–,–,–,–,–,–
Cc1ccc(OCCOc2ccc(S(=O)(=O)N3CCCC3)cc2C(N)=O)cc1,·,–,–,–,–,–
COc1ccc(-c2cc3nc(C)n(N)c(=O)c3s2)cc1,–,·,–,–,84,·
FC(F)Sc1ccc(NC(=S)NC(c2ccccc2)c2ccccc2)cc1,–,–,·,·,–,–
CN1CCN(C(=O)c2ccc(C3SCC(=O)N3Cc3ccco3)cc2)CC1 (stereo not given),·,·,–,–,·,·
